From the RNAGym collection of RNA variant scans (doi:10.1126/science.aae0568) come the findings set out here.

B1: tRNA (parent)
chain: GUUCCGUUGGCGUAAUGGUAACGCGUCUCCCUCCUAAGGAGAAGACUGCGGGUUCGAGUCCCGUACGGAACG

This sample holds only a part of the variants without activity. Bounds are passed on as bounds.

The variants in the data set derive from B1. The data set is described as follows: yeast fitness relative to wild type (ratio to wild type); higher = fitter; tRNA-Arg(CCU), competitive growth, 37 C, YPD. The gist of the method:
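Gene amplicons from the start population and from each of six end populations were read by 100-nucleotide paired-end sequencing. Those end populations came from pooled Saccharomyces cerevisiae strains carrying tRNA-Arg(CCU) gene variants at the native locus, competed in YPD at 37°C for 24 hours. Fitness relative to wild type was worked out from changes in genotype frequencies. Genotypes needed ≥ 100 starting reads, and estimates < 0.5 were set to 0.5.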
Consider U8A A42U C62A A70C, for which the yeast fitness was at most 0.5. The value for U28G A65C was 0.669. The figure for U28C A36C is 0.579; for C4U A36G A40C G44C it is 0.596.

Consider G9A C29U, for which the yeast fitness was determined as 0.914. The figure for G12C C31U A57U is 0.603; for C22U U35A G67U it is at most 0.5; for G38A A45C it is 0.818. The value for A20U C61U C66U was 0.559; that for C5A G12C G18C C30A C31G U54G was 0.605. The figure for U2C C4U G25C C29U G68A is at most 0.5; for C61G A70U it is 0.772; for A21G C22U C30G G51A A69U it is 0.551. For the variant U35G A70C, the yeast fitness amounted to 0.711. The value for C4G C11A C29U C33U U54C was at most 0.5; that for U3C G56A was 1.03; that for C5U G18A G25C A69C was at most 0.5. The value for U19A C30G G39C U53C C55A was at most 0.5. The figure for C11G C33G A37U A45U is 0.64; for G18A C22A A37C G41C C55G U64A it is at most 0.5; for C4G C5U A37U C61A it is at most 0.5. As to U35C G39A U53A, the yeast fitness amounted to 0.567. The value for C11A C29G C60U G67A A69U was at most 0.5. The value for C5U C11U G67C was 0.659; that for U8C G50A A69U was 0.804; that for C5U G48A A69C was 0.758. Regarding C4G C5G U26G A45C C61U G67A, the yeast fitness is at most 0.5. As to A15U U54A, the yeast fitness came to 0.53. The value for G10A G17C C30G C33G C61A A69U was 0.581; that for C4U C24G A37G was 0.567; that for A14U C29U A37U C46U U59G was at most 0.5. The figure for A15U G38A C46G G56C is at most 0.5. The value for U3C U19A C27G C62U was at most 0.5; that for C27A U59G was 0.778. In the case of G38C G51A A57U, the yeast fitness is at most 0.5. The value for A15C C46U was 0.939; that for U13A C29U was 0.786; that for U7G U13C A37U C60G was at most 0.5.

Take C27A C46A G63A: the yeast fitness stood at 0.714. C61G C62G: the yeast fitness was found to be 0.741.

G12A A14C C31G A65C: the yeast fitness was at most 0.5. The value for C5G C22A C33G U35A C55U was at most 0.5; that for A21C C33G G39A was at most 0.5. The value for C22U A37U U53G was at most 0.5; that for C4A C60G was 0.61; that for A43C C49G was 0.639.

With U28C G41A, the yeast fitness turned out to be 0.783. The figure for U7G C34A C46G A65C is 0.746.

Consider U8A C60A, for which the yeast fitness is at most 0.5. The value for U8C U28A was 0.901; that for C4U C5G C29U U32A C33U was at most 0.5. The figure for A21G G23A C31U G63C U64A C66G is at most 0.5; for G23C C24G U32G A42C G44A G51C C60U it is at most 0.5. G9A A14C C55U: the yeast fitness is at most 0.5. The value for C27G G41A U64A was 0.681; that for A37C C55A A65C was 0.603.

With C5G U16A C29U A40U G52A A65C, the yeast fitness is at most 0.5. The figure for U13A G23C C27G U53C C61A G68A is 0.584; for C5U U19A G38C C62G G68C it is 0.62. Regarding C29G A43U, the yeast fitness worked out at 0.594. The figure for C31G C66G is 0.587; for C11U U26G G67C it is at most 0.5. The figure for A20C C49G is 0.795; for G12C C62G it is 0.739. In the case of G25A C27U C34G, the yeast fitness came out at 0.748.

For U8C C46A, the yeast fitness was determined as 1.01.

Consider C5G G9C A40U C66G, for which the yeast fitness is at most 0.5. As for C31G G51C A70U, the yeast fitness turned out to be 0.561. Turning to C11A G12A U16A G23C, the yeast fitness is at most 0.5.

Take G56C G58C C66U: the yeast fitness worked out at 0.625. The figure for A20C A42U is 0.782; for C5A C31G A37G C62U G63C it is 0.577; for C34U A36U C66U it is at most 0.5. The value for G9C C30A U35C was at most 0.5; that for A15G C29A A69C was 0.517; that for U28A A43G G68C was 0.642. The value for G10A C11A A15C C24A C34A C46G was 0.559; that for C29A C34G A36G A40C U47A U64C was at most 0.5; that for A21G U32C G51C C61A was 0.508.

Regarding C4U C27G A45C, the yeast fitness stood at 0.564. Regarding C4A C46G C62U, the yeast fitness was found to be 0.609. The figure for G12A C55A A65C is at most 0.5.

As for U35G C61U, the yeast fitness is 0.792. The value for A20C C24G was 0.679; that for C27U C60G was 0.735; that for A15C C31A A37U was at most 0.5. The value for U26C C30G C61U was at most 0.5; that for C31A A42C C46U was 0.592. The figure for U7C C60G is 0.583. As for U2A C5A G9C U16C G25C G68C, the yeast fitness is 0.586.

For C33G U47A, the yeast fitness was determined as 0.579.

On to U32C C34U, for which the yeast fitness worked out at 0.788. On to U2G C33U C34G G48C G67C, for which the yeast fitness was at most 0.5. The figure for U2G U28C is 0.825; for U16C U26A G38C it is at most 0.5; for C29A C66U it is 0.627. The figure for C30A A40C G56A is at most 0.5. The figure for C11G U16A U26A C34U C55G is at most 0.5. Regarding G9A G44A G48A G50C, the yeast fitness was at most 0.5. The figure for C22A G25A is 0.992; for C27A C29A C49A it is at most 0.5; for U32C A45U G52A A70U it is at most 0.5. The value for C4G G17A G50A C55U G67C was at most 0.5. For the variant G25C C29A U32A A65U, the yeast fitness was at most 0.5.

Consider G18C C49U C62U, for which the yeast fitness was at most 0.5. The value for C29G A40G was 0.648.

With G18A C46U G50U C60G A70G, the yeast fitness is at most 0.5. Take C5G G44A A69U: the yeast fitness is 0.646.

Take C4A C31A U35C A45U: the yeast fitness is at most 0.5. The figure for C27G A43G A70G is at most 0.5; for C11U A15G G63C C66U it is at most 0.5. Consider G6C U13A C34A, for which the yeast fitness is at most 0.5. The value for G18A G67C was 0.841; that for G17C A70G was 0.616. The figure for G18C A42C A43C C66G is at most 0.5; for C31U U35A G51C it is at most 0.5; for G9A U13G A36G U59A it is 0.68.

With A40C U59G C60G, the yeast fitness was at most 0.5. Take A15U C34G G51A C66U: the yeast fitness is 0.584. The figure for C24G U64A A70C is at most 0.5.

Consider C33G C55A G58A, for which the yeast fitness came out at 0.609. The figure for A20G C22G is 0.952. Consider U3C A15G C29A A40U C55G C61G, for which the yeast fitness was at most 0.5. As for U8C A69C, the yeast fitness was found to be 0.991. The figure for U3A G9A C62G C66G is at most 0.5; for A15G U19C C29U A37G it is at most 0.5; for U3C A36U C62U it is 0.553.

As for G18A C29U C31A C66U, the yeast fitness was at most 0.5.

C4G G41A A45U: the yeast fitness worked out at 0.537.

For the variant G50A U59A G67C, the yeast fitness is at most 0.5. The figure for G17C C24A A36U G41C is at most 0.5. The value for A36G A45C G52C was 0.533; that for C4U C30A A45G C55G A65G was 0.636. The figure for C5G G17A A20C C49G A69C is at most 0.5; for A15G A20U U26C C29G U32A it is 0.591; for A15C A20G A65U A69G it is at most 0.5. For G10C C34G, the yeast fitness worked out at 0.501. The figure for C33G U47G G56A A57G A69U is at most 0.5. The figure for A40G A69U is 1.06; for A43C A45G it is 1.02. The figure for A37U U53G C55G C62A is 0.744; for C5A U13C C27A U28G G67U it is at most 0.5; for C5G G9C A20U A21G C24G C27G it is 0.577. For G56A A65G C66U A69U, the yeast fitness came to 0.573. Turning to C29A C30U G48A G50A C60A, the yeast fitness is at most 0.5. For U28G A45G G51C A70G, the yeast fitness was at most 0.5. With C30G C33G A70U, the yeast fitness was 0.532.

With A20C C30U C46A C62G A65G, the yeast fitness came out at 0.534.

For U7C A36U G50C C60A, the yeast fitness stood at 0.57.

Regarding U32C G39A, the yeast fitness is 0.928. The value for A42U G51C was 0.567; that for A45U C61G C66U was 0.53; that for A14U A45G was 0.67. The value for A21U G25A C60U G68U was at most 0.5; that for C4G G6A U13G A14G A69U was at most 0.5. Take A15G U19G A69C: the yeast fitness came out at 0.721. Turning to C31A C34U, the yeast fitness is 0.555. The figure for C4U U28C is 1.02; for C11U U19C C22G G25C C33U G39C C62G it is at most 0.5; for U13G A43G it is 0.902. The value for U2A C11G C34U A42U C49G was 0.788. The value for C11U G25C C31U was 0.679. For C34G G48C, the yeast fitness amounted to 0.519.

On to G10A G17A U19A C29U C34G, for which the yeast fitness is at most 0.5. The value for U13A A57U U64G A65G was at most 0.5. The value for U3C G56A A69C was 0.802. The value for A15G A40G A65G was 0.663.
